# Experimental data as given in ChEMBL document CHEMBL1122260, “Synthesis and biological activity of prostaglandin lactones” (J Med Chem, 1983).
# Activity calls are given as the source filed them. The rule behind the calls is not given here.
# Columns and labels:
# [1] = test system: Gerbillinae; experiment: Gerbil colon stimulation relative to PGE1 (100); Range is between (1-3); assay type: functional
# Summary of the method: (§1)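 Isolated ascending colon from male gerbils (Meriones unguiculatus) mounted in de Jalon's solution (NaCl 154 mM, KCl 0.54 mM, CaCl2 0.27 mM, NaHCO3 1.78 mM, glucose 5.55 mM); isotonic contractions recorded with linear transducers in 5-mL baths.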
# [2] = species on record: Rattus norvegicus; experiment: Blood pressure potency in rat relative to PGE1 (100); assay type: functional
# Summary of the method: (§2)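 Mature female albino rats, pentobarbital anesthesia (30 mg/kg ip, supplemented as needed), pretreated with atropine sulfate (0.08 mg sc) and pentolinium tartrate (2 mg iv). Test solutions or emulsions injected via femoral vein; carotid arterial pressure recorded by transducer. Change in mmHg (rise or fall) compared with standards: PGE1 for depressor, PGF2α for pressor responses.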
# [3] = test system: Gerbillinae; experiment: Gerbil colon stimulation relative to PGE1 (100); Range from (1-3); assay type: functional; summary of the method: as §1
# [4] = species on record: Rattus norvegicus; experiment: Blood pressure potency in rat relative to PGE1 (100); value ranges from( 0.1-0.3); assay type: functional; summary of the method: as §2
# [5] = test system: Gerbillinae; experiment: Gerbil colon stimulation relative to PGE1 (100); Range is between (0.3-1); assay type: functional; summary of the method: as §1
# [6] = species on record: Rattus norvegicus; experiment: Blood pressure potency in rat relative to PGE1 (100); compound is biphasic and weak.; assay type: functional, organism-based; summary of the method: as §2
# [7] = species on record: Rattus norvegicus; experiment: Blood pressure potency in rat relative to PGF2-alpha (100); value ranges from (3-10); assay type: functional; summary of the method: as §2
# [8] = test system: Gerbillinae; experiment: Gerbil colon stimulation relative to PGE1 (100); assay type: functional; summary of the method: as §1
# [9] = species on record: Rattus norvegicus; experiment: Blood pressure potency in rat relative to PGF2-alpha (100). Range is between (32-100).; assay type: functional; summary of the method: as §2
# [10] = Plasma hydrolysis of percent cross reaction of substrate with PGF2-alpha antisera; assay type: ADME, cell-free
# Summary of the method: (§3)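 Substrates incubated with saline (control), hog liver esterase, or rat, monkey or human blood plasma for 2 h or 20 h; released PGF2α quantified by radioimmunoassay as cross-reactivity with PGF2α antisera. PGF2α itself served as assay positive control. Substrate cross-reaction with the antisera determined separately.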
# [11] = species on record: Sus scrofa; experiment: Plasma hydrolysis following 2 h incubation with hog liver esterase; assay type: functional; summary of the method: as §3
# [12] = species on record: Sus scrofa; experiment: Plasma hydrolysis following 20 hr incubation with hog liver esterase; assay type: functional; summary of the method: as §3
# [13] = species on record: Homo sapiens; experiment: Plasma hydrolysis following 2 hr incubation with human plasma; assay type: functional; summary of the method: as §3
# [14] = species on record: Homo sapiens; experiment: Plasma hydrolysis following 20 hr incubation with human plasma; assay type: functional; summary of the method: as §3
# [15] = test system: Monkey; experiment: Plasma hydrolysis following 20 hr incubation with monkey plasma; assay type: functional, Cercopithecidae; summary of the method: as §3
# [16] = test system: Monkey; experiment: Plasma hydrolysis following 2 hr incubation with monkey plasma; assay type: functional, Cercopithecidae; summary of the method: as §3
# [17] = species on record: Rattus norvegicus; experiment: Plasma hydrolysis following 2 hr incubation with rat plasma; assay type: functional; summary of the method: as §3
# [18] = species on record: Rattus norvegicus; experiment: Plasma hydrolysis following 20 hr incubation with rat plasma; assay type: functional; summary of the method: as §3
# [19] = species on record: Rattus norvegicus; experiment: Blood pressure potency in rat relative to PGE1 (100). Range is between (0.1-3); assay type: functional; summary of the method: as §2
# [20] = test system: Rattus norvegicus; experiment: in vivo Urinary excretion of PGF2-alpha metabolite in rats, when administered sc (1 mg/rat) urinary excretion on day 2 Range is between (0.7-1.1).; assay type: functional, Urine
# [21] = test system: Rattus norvegicus; experiment: in vivo Urinary excretion of PGF2-alpha metabolite in rats, when administered sc (1 mg/rat) urinary excretion on day 1 Range is between (1.3-1.6).; assay type: functional, Urine
# [22] = test system: Gerbillinae; experiment: Gerbil colon stimulation relative to PGE1 (100); Range from (0.3-1); assay type: functional; summary of the method: as §1
# [23] = test system: Rattus norvegicus; experiment: in vivo urinary excretion of PGF2-alpha metabolite in rats, when administered sc (1 mg/rat) urinary excretion on day 2. Range is between (1.2-2.0); assay type: functional, Urine
# [24] = species on record: Rattus norvegicus; experiment: Blood pressure potency in rat relative to PGF2-alpha (100); value ranges from (0.3-1); assay type: functional; summary of the method: as §2
# [25] = test system: Rattus norvegicus; experiment: in vivo Urinary excretion of PGF2-alpha metabolite in rats, when administered sc (1 mg/rat) urinary excretion on day. c1(27.2-31.1); assay type: functional, Urine
# [26] = test system: Rattus norvegicus; experiment: in vivo urinary excretion of PGF2-alpha metabolite in rats, when administered sc (1 mg/rat) urinary excretion on day 1; assay type: functional, Urine
# [27] = test system: Rattus norvegicus; experiment: in vivo urinary excretion of PGF2-alpha metabolite in rats, when administered sc (1 mg/rat) urinary excretion on day 2; assay type: functional, Urine
# [28] = species on record: Rattus norvegicus; experiment: Blood pressure potency in rat relative to PGE1 (100); Range is between (1-3); assay type: functional; summary of the method: as §2
# [29] = test system: Gerbillinae; experiment: Gerbil colon stimulation relative to PGE1 (100); Range from (0.1-0.3); assay type: functional; summary of the method: as §1
# [30] = species on record: Rattus norvegicus; experiment: Blood pressure potency in rat relative to PGE1 (100); value ranges from (0.1-0.3); assay type: functional; summary of the method: as §2
# [31] = test system: Gerbillinae; experiment: Gerbil colon stimulation relative to PGE1 (100); Range is between (0.1-0.3); assay type: functional; summary of the method: as §1
# [32] = test system: Rattus norvegicus; experiment: In vivo urinary excretion of PGF2-alpha metabolite in rats, when administered sc (1 mg/rat) urinary excretion on day 1 Range is between (31.9-155).; assay type: functional, Urine
# [33] = test system: Rattus norvegicus; experiment: In vivo urinary excretion of PGF2-alpha metabolite in rats, when administered sc (1 mg/rat) urinary excretion on day 2 Range is between (2.2-5.6).; assay type: functional, Urine
# [34] = test system: Gerbillinae; experiment: Gerbil colon stimulation relative to PGE1 (100); Range from (32-100); assay type: functional; summary of the method: as §1
# [35] = species on record: Rattus norvegicus; experiment: Blood pressure potency in rat relative to PGF2-alpha (100). Range is between(3-10).
# [36] = species on record: Rattus norvegicus; experiment: Blood pressure potency in rat relative to PGE1 (100). Range is between (10-32); assay type: functional; summary of the method: as §2
# [37] = species on record: Rattus norvegicus; experiment: Blood pressure potency in rat relative to PGF2-alpha (100). Range is between (0.3-1); assay type: functional; summary of the method: as §2
# [38] = test system: Gerbillinae; experiment: Gerbil colon stimulation relative to PGE1 (100); Ranges from (0.1-0.3); assay type: functional; summary of the method: as §1
# [39] = species on record: Rattus norvegicus; experiment: Blood pressure potency in rat relative to PGE1 (100); IA means inactive; assay type: functional, organism-based; summary of the method: as §2
# [40] = species on record: Rattus norvegicus; experiment: Blood pressure potency in rat relative to […]; T denotes toxic; assay type: organism-based; summary of the method: as §2
smiles,measurement,setting,value
CCCCC[C@@H]1/C=C\C2C=CC(=O)[C@@H]2C/C=C\CCCC(=O)O1 (stereo not given in full),Relative potency,[1],0.1
same,Relative potency,[2],0.1
CCCCC[C@](C)(O)/C=C/C1[C@H](O)C[C@@H]2OC(=O)C(F)(F)CC/C=C\C[C@H]12 (stereo not given in full),Relative potency,[3],1
same,Relative potency,[4],0.1
O=C1CCC/C=C\C[C@H]2C(=O)C[C@@H](O)C2/C=C\[C@@H](CCc2ccccc2)O1 (stereo not given in full),Relative potency,[5],0.3
same,Relative potency,[6],Weak
C[C@@](O)(/C=C/C1[C@H](O)C[C@@H]2OC(=O)CCC/C=C\C[C@H]12)CCc1ccccc1 (stereo not given in full),Relative potency,[3],1
same,Relative potency,[7],3
O=C1CCC/C=C\C[C@@H]2C(/C=C\[C@@H](CCc3ccccc3)O1)[C@H](O)C[C@@H]2O (stereo not given in full),Relative potency,[8],<0.1
same,Relative potency,[9],32
CCCCC[C@H](O)/C=C/C1[C@H](O)C[C@@H]2OC(=O)CCC/C=C\C[C@H]12 (stereo not given in full),Cross reaction,[10],< 0.05%
same,Relative potency,[1],1
same,Hydrolysis,[11],0.2%
same,Hydrolysis,[12],1.8%
same,Hydrolysis,[13],0.06%
same,Hydrolysis,[14],0.4%
same,Hydrolysis,[15],0.3%
same,Hydrolysis,[16],0.06%
same,Hydrolysis,[17],0.2%
same,Hydrolysis,[18],0.8%
same,Relative potency,[19],0.1
same,Urinary excretion,[20],0.9 µg
same,Urinary excretion,[21],1.4 µg
CCCCC[C@H](O)/C=C/C1[C@@H]2C[C@@H](O)[C@H]1C/C=C\CCCC(=O)O2 (stereo not given in full),Cross reaction,[10],0.09%
same,Relative potency,[22],0.3
same,Hydrolysis,[11],28.3%
same,Hydrolysis,[12],100%
same,Hydrolysis,[13],0.2%
same,Hydrolysis,[14],0.6%
same,Hydrolysis,[15],15.5%
same,Hydrolysis,[16],2.4%
same,Hydrolysis,[17],43%
same,Hydrolysis,[18],80.6%
same,Urinary excretion,[23],1.6 µg
same,Relative potency,[24],0.3
same,Urinary excretion,[25],27.2 µg
CCCCC[C@H](O)/C=C/[C@@H]1[C@@H](C/C=C\CCCC(=O)O)[C@@H](O)C[C@H]1O [DINOPROST],Cross reaction,[10],100%
same,Hydrolysis,[11],100%
same,Hydrolysis,[12],100%
same,Hydrolysis,[13],100%
same,Hydrolysis,[14],100%
same,Hydrolysis,[15],100%
same,Hydrolysis,[16],100%
same,Hydrolysis,[17],100%
same,Hydrolysis,[18],100%
same,Urinary excretion,[26],252 µg
same,Urinary excretion,[27],14.5 µg
CCCCC[C@@H]1/C=C\C2[C@H](O)CC(=O)[C@@H]2C/C=C\CCCC(=O)O1 (stereo not given in full),Relative potency,[1],1
same,Relative potency,[28],1
CCCCC[C@@H]1/C=C\C2[C@H](O)C[C@H](O)[C@@H]2CCCCCCC(=O)O1 (stereo not given in full),Relative potency,[8],<0.1
same,Relative potency,[2],<0.1
CCCCC[C@@H]1/C=C\C2CCC(=O)[C@@H]2C/C=C\CCCC(=O)O1 (stereo not given in full),Relative potency,[29],0.1
same,Relative potency,[2],<0.1
CCCCC[C@@H]1/C=C\C2C(=O)CC(O)[C@@H]2C/C=C\CCCC(=O)O1 (stereo not given in full),Relative potency,[29],0.1
same,Relative potency,[30],0.1
CCCCC[C@@H]1/C=C\C2[C@H](O)C[C@H](O)[C@@H]2C/C=C\CCCC(=O)O1 (stereo not given in full),Cross reaction,[10],0.9%
same,Relative potency,[31],0.1
same,Hydrolysis,[11],55.3%
same,Hydrolysis,[12],75.6%
same,Hydrolysis,[13],55.6%
same,Hydrolysis,[14],57.9%
same,Hydrolysis,[15],41.7%
same,Hydrolysis,[16],8.4%
same,Hydrolysis,[17],51.4%
same,Hydrolysis,[18],58.7%
same,Relative potency,[2],<0.1
same,Urinary excretion,[32],77.1 µg
same,Urinary excretion,[33],3.9 µg
CCCCC(C)(C)[C@H](O)/C=C/C1[C@H](O)C[C@@H]2OC(=O)CCC/C=C\C[C@H]12 (stereo not given in full),Relative potency,[34],32
same,Relative potency,[30],0.1
CCCCC[C@](C)(O)/C=C/C1[C@H](O)C[C@@H]2OC(=O)CCC/C=C\C[C@H]12 (stereo not given in full),Relative potency,[1],1
same,Relative potency,[35],3
CCCCC[C@@H]1/C=C\C2[C@H](O)CC(=O)[C@@H]2CCCCCCC(=O)O1 (stereo not given in full),Relative potency,[8],<0.1
same,Relative potency,[2],<0.1
CCCCC[C@@H](/C=C/C1[C@H](O)C[C@H](O)[C@@H]1C/C=C\CCCC(=O)O)OC(C)=O (stereo not given in full),Cross reaction,[10],2.4%
same,Hydrolysis,[11],59.1%
same,Hydrolysis,[12],85%
same,Hydrolysis,[13],3.3%
same,Hydrolysis,[14],6.8%
same,Hydrolysis,[15],9.4%
same,Hydrolysis,[16],3.6%
same,Hydrolysis,[17],18%
same,Hydrolysis,[18],25.7%
CCCCC[C@H](O)/C=C/C1C(=O)C[C@@H]2OC(=O)CCC/C=C\C[C@H]12 (stereo not given in full),Relative potency,[5],0.3
same,Relative potency,[36],10
CCCCC[C@](C)(O)/C=C/C1[C@@H]2C[C@@H](O)[C@H]1C/C=C\CCCC(=O)O2 (stereo not given in full),Relative potency,[8],<0.1
same,Relative potency,[37],0.3
O=C1CCC/C=C\C[C@@H]2C(/C=C\[C@@H](COc3ccccc3)O1)[C@H](O)C[C@@H]2O (stereo not given in full),Relative potency,[38],0.1
same,Relative potency,[39],inactive
same,Relative potency,[40],Toxic
